Measured values taken from ChEMBL document CHEMBL1649372, “Discovery of highly potent agents against influenza A virus” (Eur J Med Chem, 2011).
Active and inactive are the calls of the source. The rule behind the calls is not given here.

test system: Influenza A virus; assay: Antiviral activity against amantadine-sensitive Influenza A virus A/Hong Kong/8/68 (H3N2) infected in MDCK cells assessed as host cell survival after 72 hrs by CCK8 method; assay type: functional, organism-based
Procedure, shortened: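 Compounds added with TPCK and 0.3% BSA and preincubated 30 min at 37 °C. Cells then infected with about 0.01 MOI A/Hong Kong/8/68 (H3N2) and incubated 72 h at 37 °C in 5% CO2. CCK-8 reagent then added to read host cell survival.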

Row | SMILES | IC50
1 | CN[C@@H]1C[C@@H]2C[C@H]([C@H]1C)C2(C)C | 23.5 µM
2 | CCN[C@@H]1C[C@@H]2C[C@H]([C@H]1C)C2(C)C | > 200 µM
3 | C[C@@H]1[C@H]2C[C@@H](C[C@H]1/N=C/c1cccc(O)c1)C2(C)C | 5.99 µM
4 | C[C@@H]1[C@H]2C[C@@H](C[C@H]1/N=C/c1ccccc1O)C2(C)C | 20.3 µM
5 | C[C@@H]1[C@H]2C[C@@H](C[C@H]1/N=C/c1ccc(O)cc1)C2(C)C | 0.088 µM
6 | C[C@@H]1[C@H]2C[C@@H](C[C@H]1NCc1ccc(O)cc1)C2(C)C | > 200 µM
7 | C[C@@H]1[C@H]2C[C@@H](C[C@H]1NCC1CC1)C2(C)C | 28.5 µM
8 | C[C@@H]1[C@H]2C[C@@H](C[C@H]1NCc1ccc(F)cc1)C2(C)C | > 200 µM
9 | CC(C)N[C@@H]1C[C@@H]2C[C@H]([C@H]1C)C2(C)C | > 200 µM
10 | Cc1ccc(/C=N/[C@@H]2C[C@@H]3C[C@H]([C@H]2C)C3(C)C)cc1 | 13.9 µM
11 | C[C@@H]1[C@H]2C[C@@H](C[C@H]1/N=C/c1ccc(F)cc1)C2(C)C | 16.3 µM
12 | NC12CC3CC(CC(C3)C1)C2 [AMANTADINE] | 21.1 µM
13 | C[C@@H]1[C@H]2C[C@@H](C[C@H]1NC1CCCCC1)C2(C)C | 43.7 µM
14 | C[C@@H]1[C@H]2C[C@@H](C[C@H]1/N=C/c1ccc(N(C)C)cc1)C2(C)C | 38.4 µM
15 | C[C@@H]1[C@H]2C[C@@H](C[C@H]1/N=C/c1ccccc1)C2(C)C | 7.78 µM

test system: Influenza A virus; assay: Antiviral activity against amantadine-sensitive Influenza A virus A/Hong Kong/8/68 (H3N2) infected in MDCK cells at 0.01 to 10 uM after 2 to 3 days by crystal violet staining by plaque reduction assay; assay type: functional, organism-based
Procedure, shortened: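 MDCK monolayer infected with 0.01 MOI A/Hong Kong/8/68 for 1 h at 37 °C. Inoculum removed and cells washed twice with PBS, then overlaid with 1% agar DMEM containing test agent. Plaque formation scored.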

Row | SMILES | Activity
16 | C[C@@H]1[C@H]2C[C@@H](C[C@H]1/N=C/c1ccc(O)cc1)C2(C)C | Active

test system: Influenza A virus; assay: Ratio of compound IC50 to amantadine IC50 for Influenza A virus A/Hong Kong/8/68 (H3N2); assay type: functional

Row | SMILES | Ratio IC50
17 | C[C@@H]1[C@H]2C[C@@H](C[C@H]1/N=C/c1ccc(O)cc1)C2(C)C | 240
